Shown are actives, neighbours in structure and some others; about 3.4% of the full set was active somewhere.
TAAR1 antagonist: human TAAR1 antagonists, primary screen, Fluo-8 calcium fluorescence, CHO RD-HGA16 cells; 360,000 tested, 1.5% active; antagonist; inhibition, % at 3 µM; Trace amine-associated receptor 1 (Homo sapiens), Q96RJ0;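 active = inhibition above a per-plate cutoff, the mean inhibition of test compounds on that plate plus 3 SD, cut at about 49% in these data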
Target sequence (Q96RJ0 whole entry, looked up): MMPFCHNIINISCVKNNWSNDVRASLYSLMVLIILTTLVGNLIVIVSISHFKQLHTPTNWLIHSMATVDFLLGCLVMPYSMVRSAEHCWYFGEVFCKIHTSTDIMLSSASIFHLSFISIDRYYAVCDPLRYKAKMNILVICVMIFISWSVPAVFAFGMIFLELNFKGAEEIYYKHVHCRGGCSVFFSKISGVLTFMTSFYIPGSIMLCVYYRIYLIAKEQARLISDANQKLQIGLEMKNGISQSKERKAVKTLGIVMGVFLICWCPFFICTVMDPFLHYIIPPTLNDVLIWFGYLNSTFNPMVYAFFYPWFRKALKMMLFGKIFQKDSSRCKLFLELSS
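Test system: hTAAR1-expressing CHO RD-HGA16 cells, Gα16-coupled; Probe or stimulus: EC80 β-phenethylamine stimulus; Compound dosing: single nominal final test compound concentration of 3 µM; Timing: 140 s kinetic read after compound, 140 s after agonist; Signal: Fluo-8 calcium-sensitive fluorescence; Measure: % inhibition of agonist calcium response; Controls: DMSO and EC80 PEA controls.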
TAAR1 agonist: human TAAR1 agonists, primary screen, Fluo-8 calcium fluorescence, CHO RD-HGA16 cells; vehicle wells 0%, saturating PEA agonist 100%; activation, % at 3 µM; 360,000 tested, 0.99% active; AID 624467, 2012;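 active = activation above the mean activation of all test compounds in the run plus 3 SD, cut at about 38% in these data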
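test system = CHO RD-HGA16 cells carrying human TAAR1 plus Gα16 | schedule = 17-24 h seeding, 75 min 37 °C dye, 30 min RT | compound dosing = 3 µM single concentration | control set = DMSO and PEA EC100 | replicates = n 1 | signal = Fluo-8 fluorescence, 5 s baseline then 140 s kinetic read | measure = percent activation vs PEA EC100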
LANA-H2A inh: blockers of LANA interaction with H2A/H2B – biochemical, FP readout, HTS, primary screen | AID 2629, 2010 | cell-free LANA-H2A/H2B peptide, fluorescence polarization | inhibition, % (test concentration not listed) | 320,000 tested, 0.6% active | Protein LANA1 (Human herpesvirus 8 type P (isolate GK18)), Q9QR71; in the data active = inhibition mostly above about 10%, no sharp cut-off; inactive = mostly below about 6.7%
GPR7 antagonist: GPR7 receptor antagonists, primary screen, cell-based, fluorescence, single concentration. inhibition, % at 4.4 µM. 290,000 tested, 1.1% active. AID 1861, 2009. Neuropeptides B/W receptor type 1 (Homo sapiens), P48145. GPR7-expressing cells, fluorescence antagonist assay; in the data active = inhibition above about 16%, passing the limit was not always enough;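 note: cells stimulated with the agonist NPW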
zfTRPN1 agonist: zebrafish TRPN1 channel agonists, primary screen, cell-based, HEK293, calcium fluorescence; 220,000 tested, 0.18% active; transient receptor potential cation channel N1 (TRPN1/NompC), Danio rerio; activation, % at 3 µM; HEK293 zebrafish TRPN1-YFP, Fluo-8 calcium fluorescence; 100% = response to 87 µM carbachol;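 active = activation above its plate's cutoff, the mean activation of test wells on that plate plus 3 SD, cut at about 19% in these data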
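Material – zebrafish TRPN1-YFP in HEK293 cells · Doses – 3 µM single point · Schedule – dye 1 h 37 °C plus 30 min RT · Signal – Fluo-8 calcium fluorescence, excitation 470-495 nm, emission 515-575 nm · Read-out – % activation versus carbachol response · Control set – carbachol high, DMSO low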
TRPML3 agonist: human TRPML3 channel agonists, primary screen, cell-based, HEK293 TRPML3-YFP, Fluo-8 calcium fluorescence, 3 µM. activation, % at 3 µM. 100% = the carbachol control signal. 220,000 tested, 0.29% active. AID 1448, 2008. Mucolipin-3 (Homo sapiens), Q8TDD5;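 active = activation above its plate's cutoff, the mean activation of the plate's test wells plus 3 SD, cut at about 12% in these data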
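Test system – HEK293 line with stable expression of human TRPML3-YFP channel · Control set – carbachol 87 µM final as high control (100%), DMSO as low control (0%) · Signal – Fluo-8 calcium dye fluorescence, ex 470-495, em 515-575 nm · Incubation – 1-h 37 °C dye load, 5-s basal, 120-s post-compound reads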
Large screens that a line does not name were inactive.

COc1ccc(-n2nnnc2C(CCc2ccccc2)N2CCC3(CC2)C(=O)NCN3c2ccccc2)cc1 (stereo not given)	none (no result: LANA-H2A inh, GPR7 antagonist, zfTRPN1 agonist, TRPML3 agonist)
CCCCCn1c(=O)c(C(=O)Nc2ccccc2C)c(O)c2ccccc21	none (no result: zfTRPN1 agonist, TRPML3 agonist)
Cc1cc([N+](=O)[O-])c(Cl)cc1NC(=O)C(C)C	none
COC(=O)C1=C(c2ccc(F)cc2OCc2ccccc2)C[C@@H]2CC[C@H]1N2C(=O)NCc1ccc(C)cc1	TAAR1 antagonist 60 (no result: GPR7 antagonist, zfTRPN1 agonist, TRPML3 agonist)
CCOC(=O)[C@]12Cc3ccc(C)cc3[C@H]1N(C1CCCCC1)C(=O)c1cc(OC)ccc12	none (no result: LANA-H2A inh, GPR7 antagonist, zfTRPN1 agonist, TRPML3 agonist)
CNc1cc(Cl)c2nonc2c1[N+](=O)[O-]	GPR7 antagonist 51 (no result: LANA-H2A inh)
NC1CCc2cc(O)c(O)cc2C1 (stereo not given)	TAAR1 agonist 39 (no result: GPR7 antagonist, zfTRPN1 agonist, TRPML3 agonist)
CCOC(=O)[C@]12Cc3cc(Cl)ccc3[C@H]1N(C1CCCCC1)C(=O)c1cc(OC)ccc12	TAAR1 antagonist 63 (no result: LANA-H2A inh, GPR7 antagonist, zfTRPN1 agonist, TRPML3 agonist)
CC1CCC(C(C)C)C(OC(=O)Cn2c(COc3ccccc3)[n+](C)c3ccccc32)C1 (stereo not given)	GPR7 antagonist 58
COc1cccc(NC2=NCCS2)c1	none (no result: LANA-H2A inh, GPR7 antagonist, zfTRPN1 agonist, TRPML3 agonist)
CN1C[C@H](O)[C@H]2C[C@@H]1c1ccccc1O2	none (no result: LANA-H2A inh, GPR7 antagonist, zfTRPN1 agonist, TRPML3 agonist)
CCCCCCCSc1cc(OC)c(CCN(C)C)cc1OC	none
CCCCn1c(=O)c(C(=O)Nc2ncccc2C)c(O)c2ccccc21	TAAR1 agonist 55 (no result: zfTRPN1 agonist, TRPML3 agonist)
CCCCCSc1cc(OC)c(CCN)cc1OC	TAAR1 agonist 41
C=CCNC(=S)Nc1ccc(OC(=O)Nc2ccc(Cl)c(Cl)c2)cc1	GPR7 antagonist 39 (no result: LANA-H2A inh)
NC1=Nc2ccccc2Oc2ccccc21	TAAR1 agonist 40
COc1ccc(-n2nnnc2C(c2cc3ccccc3o2)N2CCC(n3c(=O)[nH]c4ccccc43)CC2)cc1 (stereo not given)	TAAR1 antagonist 51 (no result: LANA-H2A inh, GPR7 antagonist, zfTRPN1 agonist, TRPML3 agonist)
Cn1cc(C(=O)OCC(=O)Nc2ccccc2)c2ccccc21	LANA-H2A inh 90 (no result: GPR7 antagonist, zfTRPN1 agonist, TRPML3 agonist)
Cn1cc(C(=O)OCC(=O)Nc2ccccc2Cl)c2ccccc21	none (no result: LANA-H2A inh, GPR7 antagonist, zfTRPN1 agonist, TRPML3 agonist)
COc1ccc(CCn2c(O)c(C=Nc3ccc(F)cc3)c(=O)[nH]c2=O)cc1OC	LANA-H2A inh 15
CC(C)(O)C(=O)Nc1ccc([N+](=O)[O-])c(C(F)(F)F)c1	LANA-H2A inh 20 (no result: GPR7 antagonist, zfTRPN1 agonist, TRPML3 agonist)
N#CC12CNCC1CN=N2 (stereo not given)	LANA-H2A inh 18
O=C(NC[P+](=O)O)OCc1ccccc1	none
COc1ccc(-n2nnnc2C(CCSC)N2CCC3(CC2)C(=O)NCN3c2ccccc2)cc1 (stereo not given)	TAAR1 antagonist 51 (no result: LANA-H2A inh, GPR7 antagonist, zfTRPN1 agonist, TRPML3 agonist)
CNCC(O)c1cc(OCc2ccccc2)c(OCc2ccccc2)cc1F (stereo not given)	TAAR1 agonist 45 (no result: GPR7 antagonist, zfTRPN1 agonist, TRPML3 agonist)
CCC(c1nnnn1-c1ccc(OC)cc1)N1CCC2(CC1)C(=O)NCN2c1ccccc1 (stereo not given)	none (no result: LANA-H2A inh, GPR7 antagonist, zfTRPN1 agonist, TRPML3 agonist)
CCN(CC)c1ccc(N=Cc2c(O)n(CCc3ccc(OC)c(OC)c3)c(=O)[nH]c2=O)cc1	none
CN1C2CCC1C(C(=O)Oc1ccccc1)C(c1ccc(Cl)cc1)C2 (stereo not given)	none (no result: LANA-H2A inh, GPR7 antagonist, zfTRPN1 agonist, TRPML3 agonist)
O=c1[nH]c2ccccc2n1C1CCN(C(c2cc3ccccc3o2)c2nnnn2-c2ccc3c(c2)OCCO3)CC1 (stereo not given)	TAAR1 antagonist 66 (no result: LANA-H2A inh, GPR7 antagonist, zfTRPN1 agonist, TRPML3 agonist)
CCOC(=O)[C@]12Cc3cc(C)ccc3[C@H]1N(C1CCCCC1)C(=O)c1ccccc12	none (no result: LANA-H2A inh, GPR7 antagonist, zfTRPN1 agonist, TRPML3 agonist)
COc1ccc(C(c2nnnn2-c2ccc(OC)cc2)N2CCC(n3c(=O)[nH]c4ccccc43)CC2)cc1 (stereo not given)	none (no result: LANA-H2A inh, GPR7 antagonist, zfTRPN1 agonist, TRPML3 agonist)
CCOC(=O)[C@]12Cc3c(cc(OC)c(OC)c3OC)[C@H]1N(C1CCCCC1)C(=O)c1ccccc12	none (no result: LANA-H2A inh, GPR7 antagonist, zfTRPN1 agonist, TRPML3 agonist)
Brc1ccc2c(c1)-n1nncc1CNC2	none (no result: LANA-H2A inh, GPR7 antagonist, zfTRPN1 agonist, TRPML3 agonist)

Compound activity as filed in PubChem.
